Results reported in the array DNA melting data of Ke et al. (doi:10.1101/2024.01.08.574731).

Legend:
[1] = folding enthalpy; higher = less favourable; fluorescence melt of hairpins on a sequencing array, two-state fit; details: sodium 0.088 M
In short: (§1)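 Folding enthalpy and melting temperature come from bootstrapped two-state fits to Cy3 fluorescence of library hairpins carrying annealed Cy3 and quencher oligos on a sequenced MiSeq flow cell. Imaging was done in 50 mM Na-HEPES pH 8.0, 25 mM NaCl, stepping by 2.5 °C up to 60 °C, and signals were normalised to pre-quench Cy3 and to control constructs. Results of four replicates were combined by inverse variance, and fitted temperatures were raised by 9.35 °C to match UV melts.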

[2] = melting temperature; fluorescence melt of hairpins on a sequencing array, two-state fit, raised by 9.35 °C to match UV melts; details: sodium 0.088 M
In short: as §1

| Sequence | folding enthalpy [1] [kcal/mol] | Tm [2] [°C] |
| --- | --- | --- |
| GATCAGAACCTGATC ((((((...)))))) | -36.2 | 46.7 |
| GTTATACCGAAAGGTAAC (((..(((....)))))) | -10.4 | 32.8 |
| GAGGGGGGAAACCCCCCC (.(((((....))))).) | -8.39 | 52.5 |
| GTATATGCGAAAGCATAC (((..(((....)))))) | -8.89 | 32.1 |
| GTGGTGCGAAAGCATCAC (((.(((....))).))) | -30.4 | 67 |
| GATCTGATTTCAGATC ((((((....)))))) | -34.4 | 51.4 |
| GTCTGAGGAAACTCAAAC ((.((((....)))).)) | -11.3 | 24.5 |
| GTATGCGAAAGCAAGTAC ((((((....)))..))) | -8.53 | 26.1 |
| GCACTCGAAAGAGTCTGC ((((((....)))..))) | -19.2 | 40.1 |
| GCAGTCGAAAGACTATGC ((((((....)))..))) | -17.8 | 46.2 |
| GATCAACCGTTGATC ((((((...)))))) | -38.1 | 41.1 |
| GATGCGCGAAAGCGAATC (((.(((....))).))) | -22.3 | 57.2 |
| GCACCATCGAAAGATTGC (((..(((....)))))) | -20 | 29.1 |
| GCCCTCGAAAGAGGTGGC ((((((....)))..))) | -17.7 | 48.4 |
| GTCATAGGAAACTATGGC (.(((((....))))).) | -29.1 | 44.6 |
| GACGACGAAAGTCAGTC ((((((....))).))) | -24.9 | 54.1 |
| GCGTAGCGAAAGCTCGC (((.(((....)))))) | -16.4 | 63.3 |
| GCCTTGGGAAACCAAAGC ((.((((....)))).)) | -18 | 37.6 |
| GGTCTTCCGAAAGGAACC (((..(((....)))))) | -10.5 | 26.5 |
| GGGTTTCGAAAGAAGCCC (((.(((....))).))) | -44.4 | 57.1 |
| CGAATGCGGAAACGCTCG (((..(((....)))))) | -15.3 | 37.2 |
| GCGACCACGAAAGTGCGC (((..(((....)))))) | -20.9 | 48.5 |
| GCAAAGCGAAAGCTATGC (((.(((....))).))) | -33.5 | 52 |
| GACATCGGAAACAATGTC (((((.(....).))))) | -33 | 34.1 |

| Sequence | folding enthalpy [1] [kcal/mol] | Tm [2] [°C] |
| --- | --- | --- |
| GACTTGAAAAAGTC (((((....))))) | -26.7 | 44.5 |
| GCGTTGCGAAAGCACTGC ((..(((....)))..)) | -18.2 | 46.1 |
| GACCTAGAAATAGGTC ((((((....)))))) | -35.6 | 51.3 |
| GGTGCCGAAAGGCTTACC ((((((....)))..))) | -13.7 | 44.1 |
| GGTGTTCGAAAGAAACC (((.(((....)))))) | -14.1 | 34.1 |
| GATCCGAACACGGATC ((((((....)))))) | -36.6 | 57.2 |
| GCGACCCTCGC ((((...)))) | -20.7 | 49.4 |
| GAGTCCGGAAACGGACCC (.(((((....))))).) | -9.42 | 46.2 |
| GATCGCTGGTGCGATC ((((((....)))))) | -34.2 | 68.6 |
| GGCCAGTCGAAAGACGCC (((..(((....)))))) | -18.2 | 50.1 |
| GGTTTTGGAAACAAAGCC ((.((((....)))).)) | -29.1 | 46 |
| GAGTAGGCGAAAGCCCTC (((..(((....)))))) | -10.8 | 35.4 |
| GATCTATGTGTAGATC ((((((....)))))) | -49.8 | 48 |
| GATCCATCGCTGGATC ((((((....)))))) | -39.1 | 50.8 |
| GGATACGAAAGTATATCC ((((((....)))..))) | -18.3 | 34.5 |
| CGATCGGAAACGATTCG ((((((....))).))) | -24.9 | 43.7 |
| GGGATGGGAAACCGTCCC ((((.((....)).)))) | -50.5 | 56.5 |
| GATACGGGAAACCGCATC (((.(((....))).))) | -24.8 | 41.4 |
| GCAAGGCGAAAGCTATGC (((..((....))..))) | -20.8 | 42.4 |
| GATCAATTATTGATC ((((((...)))))) | -29.3 | 43.8 |
| GCGGGAAACCGC ((((....)))) | -22.9 | 67.3 |
| GACGCGCCGAAAGGCGTC (((..(((....)))))) | -6.51 | 37.7 |
| GCATCCGAAAGGAGATGC ((((((....)))..))) | -33.6 | 50.1 |
| GTGACCGAAAGGTTCAC ((((((....))).))) | -29.5 | 53 |

| Sequence | folding enthalpy [1] [kcal/mol] | Tm [2] [°C] |
| --- | --- | --- |
| GGGAGGCCGAAAGGCCCC (((..(((....)))))) | -9.7 | 56.6 |
| GTTGTATCGAAAGATAAC (((..(((....)))))) | -27.3 | 37.1 |
| GCCGGGACGAAAGTCGGC (((..(((....)))))) | -29.8 | 60.9 |
| GAGAAGAAATTCTC (((((....))))) | -9.49 | 28.9 |
| GATCACACGCGTGATC ((((((....)))))) | -38.6 | 58.5 |
| GGGCTCGGAAACGGGCTC (.((.((....)).)).) | -20.2 | 49.6 |
| CGCCGTCGGAAACGAGCG (((..(((....)))))) | -28.4 | 50.3 |
| GATCCTTTTCAGGATC ((((((....)))))) | -32.6 | 52.6 |
| GTCATGCGAAAGCAGAC (((.(((....)))))) | -22.4 | 49.8 |
| CGTGCGGAAACGCAAACG ((((((....)))..))) | -19.9 | 45.3 |
| GCGACGGGAAACCGTCAC (.(((((....))))).) | -13 | 48.7 |
| GCCAACGGAAACGTTGAC (.(((((....))))).) | -16.5 | 46.5 |
| GGAAGCGAAAGCTTTCC ((((((....))).))) | -30.2 | 50.1 |
| CGCGTGCGGAAACGCGCG (((..(((....)))))) | -12.4 | 66.1 |
| GTTCGGCGAAAGCCCAAC (((.(((....))).))) | -11.2 | 37.1 |
| GATCGCCAACGCGATC ((((((....)))))) | -36.6 | 62.9 |
| GATCTTGCTAAAGATC ((((((....)))))) | -38.1 | 53.2 |
| GATCGCACGGGCGATC ((((((....)))))) | -30.9 | 67.1 |
| GATCTGCAGCAGATC ((((((...)))))) | -35 | 49.2 |
| GATCAATAATTGATC ((((((...)))))) | -23.8 | 40.3 |
| GAAGGTGGAAACGCCTTC (((((.(....).))))) | -31.9 | 51.9 |
| GCGTACGGAAACATACGC (((((.(....).))))) | -33.8 | 46.8 |
| GTCTCGGGAAACCAAGAC ((((.((....)).)))) | -26.5 | 37.2 |
| GATCGCTCACGCGATC ((((((....)))))) | -41.2 | 67.8 |

| Sequence | folding enthalpy [1] [kcal/mol] | Tm [2] [°C] |
| --- | --- | --- |
| GTTTGCGAAAGCAAAAC ((((((....))).))) | -17.4 | 52.6 |
| GATCGTTGCACGATC ((((((...)))))) | -38.6 | 60.7 |
| GATCCCATGGGGGATC ((((((....)))))) | -32.4 | 60.1 |
| GATCCTGTCTAGGATC ((((((....)))))) | -39.4 | 56 |
| CGCCGCGGAAACGCGCG (((.(((....)))))) | -16.6 | 66.6 |
| GACGGCCGAAAGGCGTC (((.(((....)))))) | -20.6 | 64.8 |
| CGAACGGAAACGTACTCG ((((((....)))..))) | -5.58 | 15 |
| GAAAGTGGAAACACTTTC (((((((....))))))) | -36.1 | 56.8 |
| GTCGTCGAAAGACGCGAC ((((((....)))..))) | -12.5 | 55.7 |
| GCGACCGGAAACGATCGC ((((.((....)).)))) | -38.7 | 55 |
| AGGTCGAAAGACCT (((((....))))) | -22.1 | 67.4 |
| GCGTGAACGAAAGTTCGC (((..(((....)))))) | -15.3 | 48.6 |
| GATCTCAGGTGAGATC ((((((....)))))) | -32.2 | 53.6 |
| CGCTCTCGGAAACGAGCG (((..(((....)))))) | -17.5 | 46 |
| GGAAGCGGAAACGTTTCC ((((.((....)).)))) | -39.7 | 49.8 |
| GCGTTGACACGC ((((....)))) | -21.2 | 50.1 |
| GATCTTAACTAAGATC ((((((....)))))) | -32.5 | 44 |
| GCTAAGCGAAAGCCGAGC (((..((....))..))) | -19.1 | 42.2 |
| GATTGGGGAAACCCAGTC ((.((((....)))).)) | -24.4 | 44.7 |
| GCGTCTCGAAAGAGCGC (((.(((....)))))) | -31 | 66.8 |
| GAACAACGAAAGTTTTC (((.(((....)))))) | -11.8 | 28.2 |
